Measured values as given in ChEMBL document CHEMBL4428071 (J Med Chem, 2016).
In brackets after ≈: the same amount, converted by molar mass. Activity calls are given as the source filed them. The rule behind the calls is not given here.

Tests used:
[1] = AUC (0 to t) in Sprague-Dawley rat at 1 mg/kg, iv measured up to 8 hrs post dosing; format: ADME, organism-based; parameters: time < 8 hr, dose 1 mg/kg, route intravenous; settings: in vivo
How it was run: (§1)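 Male Sprague-Dawley rats, 8 weeks old, fasted overnight; iv dosing from a 1 mg/mL solution in 5% DMSO/40% PEG400/55% saline. Jugular-vein blood (~0.2 mL, heparinised) taken at 1, 5, 15, 30 min and 1, 2, 4, 6, 8 h; plasma held at -80 °C until analysis; n=3.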

[2] = target: T1, Mast/stem cell growth factor receptor Kit (Homo sapiens, UniProt P10721); experiment: Inhibition of wild type cKIT autophosphorylation at Y719 in human GIST-T1 cells at 100 nM after 1 hr by Western blot analysis; format: cell-based
T1 sequence (P10721 whole entry): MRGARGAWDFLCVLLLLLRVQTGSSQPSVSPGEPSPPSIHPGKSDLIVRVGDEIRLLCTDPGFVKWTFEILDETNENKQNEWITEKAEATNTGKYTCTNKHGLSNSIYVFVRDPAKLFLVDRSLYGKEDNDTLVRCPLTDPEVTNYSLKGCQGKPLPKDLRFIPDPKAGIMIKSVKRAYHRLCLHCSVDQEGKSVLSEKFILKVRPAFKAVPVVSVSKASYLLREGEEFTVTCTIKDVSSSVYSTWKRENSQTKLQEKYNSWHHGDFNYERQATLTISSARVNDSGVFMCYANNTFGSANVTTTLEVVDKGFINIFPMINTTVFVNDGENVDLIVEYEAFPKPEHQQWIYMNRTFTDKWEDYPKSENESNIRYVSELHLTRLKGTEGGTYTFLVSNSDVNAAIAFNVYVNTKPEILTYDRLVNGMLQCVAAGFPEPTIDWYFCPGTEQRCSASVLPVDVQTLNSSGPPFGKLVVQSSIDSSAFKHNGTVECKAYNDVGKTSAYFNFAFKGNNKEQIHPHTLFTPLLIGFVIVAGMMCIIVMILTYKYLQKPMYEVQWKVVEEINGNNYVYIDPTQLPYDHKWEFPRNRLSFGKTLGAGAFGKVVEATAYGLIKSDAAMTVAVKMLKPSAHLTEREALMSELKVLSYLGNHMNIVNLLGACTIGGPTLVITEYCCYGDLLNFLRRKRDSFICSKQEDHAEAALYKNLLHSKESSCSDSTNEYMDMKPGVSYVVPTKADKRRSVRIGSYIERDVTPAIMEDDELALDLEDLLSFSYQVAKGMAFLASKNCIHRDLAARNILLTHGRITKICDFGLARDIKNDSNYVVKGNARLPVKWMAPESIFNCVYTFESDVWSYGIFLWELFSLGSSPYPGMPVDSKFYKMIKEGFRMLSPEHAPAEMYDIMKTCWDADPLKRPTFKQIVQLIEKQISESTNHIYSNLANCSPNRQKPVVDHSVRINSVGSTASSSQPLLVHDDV
How it was run: (§2)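 GIST-T1 or GIST-5R cells in DMEM with 10% FBS were treated with serially diluted compound for 1 h. Cells were then lysed and analysed by western blotting.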

[3] = Apparent clearance in Sprague-Dawley rat at 1 mg/kg, iv measured up to 8 hrs post dosing; format: ADME, organism-based; settings: in vivo, read-out: CL(app) (converted); how it was run: as §1
[4] = test system: BaF3; experiment: Antiproliferative against mouse BA/F3 cells harboring TEL-fused cKIT T670I mutant allografted in nu/nu mouse assessed as tumor growth inhibition at 25 to 100 mg/kg, ip administered daily for 10 days by Ki-67 staining based microscopic analysis; format: functional, organism-based
How it was run: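 Tumours from BaF3-TEL-cKIT-T670I subcutaneous xenografts in nu/nu mice after 10 days of daily IP dosing (25–100 mg/kg/d). Sections underwent citrate pH 6.0 microwave antigen retrieval and casein block, then anti-Ki-67 mouse mAb 1:50 overnight at 4 °C. Detection with DAB and haematoxylin counterstain.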

[5] = AUC (0 to infinity) in Sprague-Dawley rat at 1 mg/kg, iv measured up to 8 hrs post dosing; format: ADME, organism-based; parameters: dose 1 mg/kg, route intravenous, time infinity; settings: in vivo; how it was run: as §1
[6] = target: T1, Mast/stem cell growth factor receptor Kit; experiment: Inhibition of wild type cKIT in human GIST-T1 cells assessed as downregulation of S6 phosphorylation at S235/236 after 1 hr by Western blot analysis; format: cell-based
How it was run: (§3)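 GIST-T1 cells in DMEM with 10% FBS were exposed to serially diluted compound for 1 h, then lysed. Lysates were analysed by western blot with phospho-specific antibodies against AKT (Ser473), ERK1/2 (Thr202/Tyr204) and S6 ribosomal protein (Ser235/236), each alongside its total protein.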

[7] = Tmax in Sprague-Dawley rat at 1 mg/kg, iv measured up to 8 hrs post dosing; format: ADME, organism-based; settings: in vivo
How it was run: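 Male Sprague-Dawley rats, 8 weeks old, fasted overnight, dosed at 1 mg/kg iv from a 1 mg/mL stock in 5% DMSO/40% PEG400/55% saline. About 0.2 mL jugular blood taken into heparin at 1 min to 8 h. Plasma held at -80 °C until analysis. n = 3, mean reported.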

[8] = target: Platelet-derived growth factor receptor beta (Homo sapiens) (UniProt P09619); experiment: Inhibition of partial length human PDGFRbeta expressed in bacterial expression system assessed as activity remaining at 1 uM by kinome scan assay
Platelet-derived growth factor receptor beta (Homo sapiens), sequence (P09619 whole entry): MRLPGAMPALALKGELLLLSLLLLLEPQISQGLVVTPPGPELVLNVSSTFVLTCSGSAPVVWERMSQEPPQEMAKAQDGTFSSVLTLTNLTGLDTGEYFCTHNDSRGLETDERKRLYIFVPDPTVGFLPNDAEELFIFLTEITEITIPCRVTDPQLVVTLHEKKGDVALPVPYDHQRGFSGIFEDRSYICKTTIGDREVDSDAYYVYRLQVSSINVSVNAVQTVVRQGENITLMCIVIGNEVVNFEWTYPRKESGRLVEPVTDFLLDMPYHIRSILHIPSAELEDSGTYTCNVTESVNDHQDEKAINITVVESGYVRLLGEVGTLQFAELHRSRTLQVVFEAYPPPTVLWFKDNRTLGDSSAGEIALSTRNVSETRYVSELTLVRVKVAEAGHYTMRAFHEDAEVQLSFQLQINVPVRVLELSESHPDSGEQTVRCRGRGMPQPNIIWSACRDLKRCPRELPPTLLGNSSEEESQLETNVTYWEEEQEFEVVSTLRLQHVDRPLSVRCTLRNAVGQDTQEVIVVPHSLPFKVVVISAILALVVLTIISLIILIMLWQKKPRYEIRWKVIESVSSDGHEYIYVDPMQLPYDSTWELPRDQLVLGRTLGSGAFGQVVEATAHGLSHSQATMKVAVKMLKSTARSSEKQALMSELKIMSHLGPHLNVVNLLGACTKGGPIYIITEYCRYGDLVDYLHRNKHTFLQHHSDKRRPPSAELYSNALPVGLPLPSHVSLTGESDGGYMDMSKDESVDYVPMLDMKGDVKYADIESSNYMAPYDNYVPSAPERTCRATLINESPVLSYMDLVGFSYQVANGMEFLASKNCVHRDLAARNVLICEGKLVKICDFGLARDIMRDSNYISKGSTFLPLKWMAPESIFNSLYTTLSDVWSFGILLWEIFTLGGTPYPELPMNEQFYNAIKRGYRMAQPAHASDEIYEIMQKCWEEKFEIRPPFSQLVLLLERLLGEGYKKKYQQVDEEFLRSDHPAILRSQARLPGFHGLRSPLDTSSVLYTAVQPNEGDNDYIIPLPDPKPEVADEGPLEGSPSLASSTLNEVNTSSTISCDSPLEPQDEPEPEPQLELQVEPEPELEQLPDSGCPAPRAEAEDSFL

[9] = species on record: Homo sapiens; experiment: Induction of apoptosis in human GIST5R cells assessed as increase in cleaved PARP levels after at 30 nM 24 hrs by Western blot analysis; format: functional, cell-based
How it was run: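 GIST-T1 or GIST-5R cells in DMEM with 10% FBS were exposed to serially diluted compound for 24 h. Apoptosis was assessed by western blot with PARP and GAPDH antibodies.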

[10] = target: Macrophage colony-stimulating factor 1 receptor (Homo sapiens) (UniProt P07333); experiment: Inhibition of partial length human CSF1R expressed in bacterial expression system assessed as activity remaining at 1 uM by kinome scan assay
[11] = target: T1, Mast/stem cell growth factor receptor Kit; experiment: Inhibition of wild type cKIT in human GIST-T1 cells assessed as downregulation of ERK phosphorylation at T202//204 after 1 hr by Western blot analysis; format: cell-based; how it was run: as §3
[12] = target: T1, Mast/stem cell growth factor receptor Kit; experiment: Inhibition of wild type cKIT in human GIST-T1 cells assessed as cell growth inhibition after 72 hrs by cell titer-glo assay; format: cell-based
How it was run: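 GIST-T1 cells (cKIT wt) grown in DMEM with 10% FBS and 1% penicillin/streptomycin at 37 °C, 5% CO2. Viability read by CellTiter-Glo luminescence and normalized to DMSO controls. GI50 taken from the mean of three independent measurements.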

[13] = target: Vascular endothelial growth factor receptor 3 (Homo sapiens) (UniProt P35916); experiment: Inhibition of partial length human FLT4 expressed in bacterial expression system assessed as activity remaining at 1 uM by kinome scan assay
Vascular endothelial growth factor receptor 3 (Homo sapiens), sequence (P35916 whole entry): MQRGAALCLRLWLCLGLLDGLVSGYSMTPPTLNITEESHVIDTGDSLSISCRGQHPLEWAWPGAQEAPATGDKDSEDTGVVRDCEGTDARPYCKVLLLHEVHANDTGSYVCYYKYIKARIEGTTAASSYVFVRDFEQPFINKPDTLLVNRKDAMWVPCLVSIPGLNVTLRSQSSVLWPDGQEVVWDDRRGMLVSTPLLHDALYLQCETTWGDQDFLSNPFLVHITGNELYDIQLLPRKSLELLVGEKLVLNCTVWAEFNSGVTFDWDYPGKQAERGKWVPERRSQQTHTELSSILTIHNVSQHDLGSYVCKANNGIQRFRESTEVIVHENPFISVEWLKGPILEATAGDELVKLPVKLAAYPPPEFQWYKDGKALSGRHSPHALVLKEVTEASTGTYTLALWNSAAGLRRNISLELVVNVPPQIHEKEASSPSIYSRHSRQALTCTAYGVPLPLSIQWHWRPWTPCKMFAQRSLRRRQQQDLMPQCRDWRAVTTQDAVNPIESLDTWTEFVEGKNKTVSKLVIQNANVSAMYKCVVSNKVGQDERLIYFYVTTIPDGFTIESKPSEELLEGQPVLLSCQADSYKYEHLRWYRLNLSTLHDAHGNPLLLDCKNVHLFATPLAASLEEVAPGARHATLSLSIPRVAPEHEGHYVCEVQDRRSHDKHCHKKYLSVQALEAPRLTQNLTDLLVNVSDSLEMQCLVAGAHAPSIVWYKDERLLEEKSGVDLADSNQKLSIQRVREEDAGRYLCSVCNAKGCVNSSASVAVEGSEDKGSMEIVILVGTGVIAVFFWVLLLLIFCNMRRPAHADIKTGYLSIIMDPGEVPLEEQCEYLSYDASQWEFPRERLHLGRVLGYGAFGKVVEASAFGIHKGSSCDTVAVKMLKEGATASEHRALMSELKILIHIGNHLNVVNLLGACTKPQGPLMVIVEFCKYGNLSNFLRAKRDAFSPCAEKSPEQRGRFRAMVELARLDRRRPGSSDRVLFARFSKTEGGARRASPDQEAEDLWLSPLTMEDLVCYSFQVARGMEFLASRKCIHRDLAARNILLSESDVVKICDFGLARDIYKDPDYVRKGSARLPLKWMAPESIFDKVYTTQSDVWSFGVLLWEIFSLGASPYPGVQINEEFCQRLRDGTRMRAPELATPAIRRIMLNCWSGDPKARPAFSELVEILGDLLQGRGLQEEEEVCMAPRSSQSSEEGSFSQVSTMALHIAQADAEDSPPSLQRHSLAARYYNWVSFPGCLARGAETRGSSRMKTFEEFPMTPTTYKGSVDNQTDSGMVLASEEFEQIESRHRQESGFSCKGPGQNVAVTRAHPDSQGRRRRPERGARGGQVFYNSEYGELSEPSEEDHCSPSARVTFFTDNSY

[14] = target: T1, Mast/stem cell growth factor receptor Kit; experiment: Inhibition of partial length human cKIT expressed in bacterial expression system assessed as activity remaining at 1 uM by kinome scan assay
[15] = test system: BaF3; experiment: Antitumor activity against TEL-fused cKIT T670I mutant expressing mouse BA/F3 cells allografted in nu/nu mouse assessed as tumor growth inhibition dosed daily via intaperitoneal route after 10 days; format: functional, organism-based
How it was run: (§4)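 Female nu/nu mice, 5 weeks old at purchase, given 1 million BaF3-TEL-cKIT-T670I cells in PBS/Matrigel 1:1 subcutaneously on the right flank. At tumour volume 200–400 mm3, randomised into groups of 7 and dosed IP daily for 10 days (25, 50, 100 mg/kg/d or vehicle: 0.5% methylcellulose/0.4% Tween80 in water). Tumour volume (W2×L/2) and body weight recorded daily.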

[16] = target: Serine/threonine-protein kinase 10 (Homo sapiens) (UniProt O94804); experiment: Inhibition of partial length human LOK expressed in bacterial expression system assessed as activity remaining at 1 uM by kinome scan assay
Serine/threonine-protein kinase 10 (Homo sapiens), sequence (O94804 whole entry, looked up): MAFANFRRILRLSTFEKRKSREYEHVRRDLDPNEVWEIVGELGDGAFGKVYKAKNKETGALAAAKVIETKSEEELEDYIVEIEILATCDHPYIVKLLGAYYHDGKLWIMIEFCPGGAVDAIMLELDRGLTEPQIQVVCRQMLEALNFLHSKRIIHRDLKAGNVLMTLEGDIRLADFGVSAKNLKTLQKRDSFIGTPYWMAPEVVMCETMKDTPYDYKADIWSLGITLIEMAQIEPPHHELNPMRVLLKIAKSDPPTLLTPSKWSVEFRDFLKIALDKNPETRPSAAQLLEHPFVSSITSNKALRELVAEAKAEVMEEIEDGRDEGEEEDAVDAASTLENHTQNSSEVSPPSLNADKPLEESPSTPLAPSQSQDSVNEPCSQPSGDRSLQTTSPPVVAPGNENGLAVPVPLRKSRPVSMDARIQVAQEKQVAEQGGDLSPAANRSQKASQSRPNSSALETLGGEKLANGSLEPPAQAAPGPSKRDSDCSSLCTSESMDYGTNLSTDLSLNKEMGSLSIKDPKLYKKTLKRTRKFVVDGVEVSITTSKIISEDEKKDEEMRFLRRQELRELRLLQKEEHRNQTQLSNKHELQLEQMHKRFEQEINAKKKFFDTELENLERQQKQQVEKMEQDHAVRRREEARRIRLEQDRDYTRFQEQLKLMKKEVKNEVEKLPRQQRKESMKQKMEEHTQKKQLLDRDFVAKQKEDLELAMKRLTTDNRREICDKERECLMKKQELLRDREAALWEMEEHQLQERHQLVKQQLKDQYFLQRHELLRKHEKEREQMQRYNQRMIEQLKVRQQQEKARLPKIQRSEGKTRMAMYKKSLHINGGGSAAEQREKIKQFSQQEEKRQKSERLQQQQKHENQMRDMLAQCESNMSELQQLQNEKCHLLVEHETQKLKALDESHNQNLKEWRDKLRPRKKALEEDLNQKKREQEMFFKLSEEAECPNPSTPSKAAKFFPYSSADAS

[17] = Apparent volume of distribution in Sprague-Dawley rat at 1 mg/kg, iv measured up to 8 hrs post dosing; format: ADME, organism-based; settings: in vivo, read-out: Vz; how it was run: as §1
[18] = test system: Mast/stem cell growth factor receptor Kit (Homo sapiens), P10721 [V559D,T670I]; experiment: Inhibition of TEL-fused cKIT T670I/V559D double mutant (unknown origin) expressed in mouse BA/F3 cells assessed as cell growth inhibition after 72 hrs by cell titer-glo assay; format: cell-based
Mast/stem cell growth factor receptor Kit (Homo sapiens), P10721 [V559D,T670I], sequence (P10721 whole entry V559D/T670I, the tested form may be a part): as the sequence (P10721 whole entry) above, with V559D, T670I counted along it
How it was run: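 Cells seeded at 3000 per well and exposed to serial compound dilutions for 72 h. Viability read by CellTiter-Glo luminescence and normalised to DMSO controls; mean of three independent measurements. BaF3 lines kept IL-3-free in RPMI 1640/10% FBS after retroviral transduction and puromycin selection. GIST lines grown in DMEM/10% FBS.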

[19] = target: Mast/stem cell growth factor receptor Kit (Homo sapiens, UniProt P10721, T670I); experiment: Inhibition of cKIT T670I mutant in human GIST-5R cells assessed as downregulation of S6 phosphorylation at S235/236 after 1 hr by Western blot analysis; format: cell-based; how it was run: as §2
[20] = test system: BaF3; experiment: Antitumor activity against TEL-fused cKIT T670I mutant expressing mouse BA/F3 cells allografted in nu/nu mouse assessed as tumor growth inhibition at 100 mg/kg/day, ip administered daily for 10 days; format: functional; settings: 240 h, read-out: TGI; how it was run: as §4
[21] = target: T1, Mast/stem cell growth factor receptor Kit; experiment: Inhibition of wild type cKIT autophosphorylation at Y703 in human GIST-T1 cells at 100 nM after 1 hr by Western blot analysis; format: cell-based; how it was run: as §2
[22] = Cmax in Sprague-Dawley rat at 1 mg/kg, iv measured up to 8 hrs post dosing; format: ADME, organism-based; parameters: dose 1 mg/kg, route intravenous; settings: in vivo; how it was run: as §1
[23] = Solubility of the compound in PBS buffer at pH 7.4; format: physicochemical
How it was run: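 Solubility measured in PBS pH 7.4 and in pure water, reported as µg/mL.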

## CCC(=O)NCC1CCN(c2ccc(NC(=O)Nc3cccc(Oc4ccnc5cc(OC)c(OC)cc45)c3)cc2C(F)(F)F)CC1
[1]
  AUCt: 377 ng·h/mL
[2]
  inhibition: Active
[3]
  clearance: 46 mL/min/kg
[4]
  TGI: Active
[5]
  AUC: 385 ng·h/mL
[6]
  EC50: < 100 nM
[7]
  Tmax: 1.02 min
[8]
  Activity: 0%
[9]
  Activity: Active
[10]
  Activity: 0.05%
[11]
  EC50: < 100 nM
[12]
  GI50: 4 nM
[13]
  Activity: 0%
[14]
  Activity: < 1%
[15]
  TGI: Dose-dependent effect
[16]
  Activity: 0.35%
[17]
  Vd: 7.91 L/kg
[18]
  GI50: 73 nM
[19]
  EC50: < 100 nM
[20]
  inhibition in vivo at 100 mg/kg/day: 47.7%
[21]
  inhibition: Active
[22]
  Cmax: 2560 ng/mL
[23]
  solubility: 35 µM (≈ 22.8 µg/mL)
